# Only some compounds are listed: those with a hit (about 2% of all), similar ones and a draw of the others.
# STEP block = inhibitors of human striatal-enriched phosphatase STEP; AID 588621; recombinant STEP, OMFP fluorogenic substrate, fluorescence; 0.25% of 360,000 active; inhibition, % at 20 µM; P54829;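 active = inhibition at 20 µM, scaled per plate between control wells, above about 37%, limit read from the data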;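 also: 0% = DMSO with enzyme and substrate and 100% = substrate only without enzyme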
#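 Material: STEP (striatal-enriched tyrosine phosphatase) enzyme, cell-free; Compound dosing: 20 µM single dose in 1% DMSO; Technique: fluorescence read at 480 nm ex / 540 nm em; Times: reaction 20 min, ambient temperature; Medium: 50 mM Bis-Tris pH 6.0 with 2.5 mM DTT and 0.005% Tween 20; Also added: OMFP at 25 µM.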
# CSN deneddyl inh = inhibitors of human CSN-mediated cullin deneddylation. 0.38% of 360,000 active. inhibition, % at 12.5 µM. AID 651999. Q92905. Purified CSN, SCF-Nedd8-OG deneddylation, fluorescence polarization;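 active = pattern-corrected inhibition above about 35%, with an unprinted fluorescence ratio check between 0.5 and 1.5, limit read from the data, passing the limit was not always enough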;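 also: 0% = enzyme with substrate and 100% = substrate without enzyme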
# Target sequence (Q92905 whole entry, looked up, one chain of several): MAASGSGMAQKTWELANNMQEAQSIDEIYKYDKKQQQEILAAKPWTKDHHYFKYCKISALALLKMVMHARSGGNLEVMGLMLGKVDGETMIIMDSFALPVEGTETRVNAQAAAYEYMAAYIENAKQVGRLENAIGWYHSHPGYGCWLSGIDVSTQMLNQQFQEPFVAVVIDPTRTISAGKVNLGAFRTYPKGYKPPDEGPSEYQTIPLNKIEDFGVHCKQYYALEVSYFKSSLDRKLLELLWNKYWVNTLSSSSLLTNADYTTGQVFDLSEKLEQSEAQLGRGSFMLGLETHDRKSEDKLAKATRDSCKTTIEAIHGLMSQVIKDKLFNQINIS
#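 Test system: Human Csn5 produced in HEK293T cells | Compound: 12.5 µM single point | Times: 90 min, room temperature | Signal: Fluorescence polarization readout | Read-out basis: % inhibition of substrate cleavage by Csn5 | Controls: no-enzyme wells high, enzyme-with-substrate wells low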
# DNMT1 inh = inhibitors of human DNMT1 | P26358 | DNMT1 molecular beacon, Hinp1I cleavage, fluorescence | inhibition (reported as % activation of signal), % at 10 µM | 0.83% of 360,000 active; in the data active = inhibition above about 50%
# LMPTP inh = LMPTP (human) inhibition | recombinant LMPTP-A, OMFP fluorogenic substrate, fluorescence intensity | inhibition, % at 20 µM | 0.22% of 360,000 active | AID 651560;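 active = compounds that cut the enzyme signal by at least half of the control window in the single-dose screen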;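 also: plate controls were DMSO wells with enzyme plus substrate for no effect and substrate without enzyme for full effect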
# Target sequence (P24666 whole entry, looked up): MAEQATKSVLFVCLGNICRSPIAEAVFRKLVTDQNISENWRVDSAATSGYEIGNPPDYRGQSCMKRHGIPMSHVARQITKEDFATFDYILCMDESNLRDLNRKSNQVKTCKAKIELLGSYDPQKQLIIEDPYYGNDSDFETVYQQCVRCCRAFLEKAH
#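 Test system: LMPTP-A phosphatase enzyme; input: 0.625 nM LMPTP-A final; reagent: OMFP substrate, 400 µM final; compound dosing: 20 µM single dose, 3% DMSO; incubation: 50 min dark incubation at room temperature; measured by: endpoint fluorescence intensity from OMFP dephosphorylation; measure: % inhibition relative to no-enzyme and uninhibited control wells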
# Scp-1 inhibitor = blocks human Scp-1 phosphatase activity; Recombinant Scp1, phosphopeptide, malachite green phosphate absorbance; 0.88% of 340,000 active; inhibition, % at 20 µM;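 active = inhibition above about 50% at 20 µM, limit read from the data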;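 also: plate controls were DMSO wells with enzyme for no effect and wells lacking enzyme for full effect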
# Target sequence (Q9GZU7 76-261 limits assumed): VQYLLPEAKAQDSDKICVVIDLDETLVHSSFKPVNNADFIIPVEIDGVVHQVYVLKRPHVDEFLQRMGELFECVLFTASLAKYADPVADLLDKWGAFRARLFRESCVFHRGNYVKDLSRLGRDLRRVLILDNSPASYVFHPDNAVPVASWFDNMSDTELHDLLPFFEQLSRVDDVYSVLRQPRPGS
#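 Test system – truncated SCP-1 phosphatase (76-261aa) · Reagent – Phosphorylated 17-residue peptide substrate · Incubation – 45 min room-temperature reaction, 5 min colour, 30 min stabiliser · Detection – colorimetric phosphate reagent with accelerator and stabiliser, absorbance at 630 nm · Measure – % inhibition at 20 µM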
# SUMO1-SIM PPI = SUMO1-SIM interaction modulation; P63165; SUMO1 binding to a labelled peptide, TR-FRET, 1 h; inhibition, % at 20 µM; 0.33% of 360,000 active; AID 602429; in the data active = inhibition above about 37%
# DNMT1 interf DR = beacon fluorescence artifact, dose response counter-screen; shares compounds with DNMT1 inh; AID 602382; molecular beacon fluorescence, spectral interference counter-screen; IC50, µM; 200 tested, under 10 active; call rule not given here
# DNMT1 confirm = DNMT1 inhibition confirmation, single concentration | shares compounds with DNMT1 inh | inhibition, % at 10 µM | DNMT1 molecular beacon HinP1I cleavage, fluorescence | AID 602385 | 8% of 2,300 active;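 active = average inhibition of at least 30% in the single-concentration confirmation test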
# DNMT1 interf = counter-screen for DNMT1 inhibitors: spectral interference | AID 602387 | DNMT1 molecular beacon spectral interference counterscreen, fluorescence 485/520 | 1% of 2,300 active | shares compounds with DNMT1 inh | activation (fluorescence interference), % at 10 µM;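 active = activation of at least 30% at 10 µM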;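 also: DNMT1 catalytic domain with a HinP1I cleavage step and a FAM/dabcyl DNA beacon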
# * hit, by the source's call; nt = no result shown.
SMILES,STEP block,CSN deneddyl inh,DNMT1 inh,LMPTP inh,Scp-1 inhibitor,SUMO1-SIM PPI,DNMT1 confirm,DNMT1 interf,others
Cc1ccc(Cl)cc1NC(=O)C1CCCCC1C(=O)O (stereo not drawn),0,1,50*,0,-3,-3,2,5,
COc1cc2c(cc1NC(=O)CSc1cccc[n+]1[O-])oc1ccccc12,0,1,72*,-1,-7,0,2,0,
COc1ccc2[nH]c(C)c(CCN3C(=O)C4C5C=CC(C5)C4C3=O)c2c1 (stereo not drawn),-2,3,82*,0,-16,0,0,1,
COc1ccc(-c2nnc(SCC(=O)NCc3ccco3)n2C)cc1,0,0,4,0,-8,2,nt,nt,
COCCSc1ccccc1C(=O)N1CCN(Cc2ccccc2)CC1,1,-3,0,1,-3,-3,nt,nt,
CCOC(=O)C1CCCN(C(=O)c2cc3c(=O)n4ccccc4nc3s2)C1 (stereo not drawn),-1,1,87*,1,2,-34,2,4,
COc1ccc2[nH]c(-c3ccccc3)cc2c1,-3,-2,-7,2,-22,-9,nt,nt,
COc1ccc(NC(=O)CSc2nc3ccccc3c3nc4ccccc4n23)cc1,1,5,58*,1,3,-1,5,-7,
O=[N+]([O-])c1ccc(NN=Cc2cccc([N+](=O)[O-])c2)cc1,13,6,72*,36,-8,-14,4,-1,
CCOC(=O)c1c(N)n(CCOC(=O)c2cccs2)c2nc3ccccc3nc12,5,3,100*,4,0,38,7,6,
Cc1ccc(N(CC(=O)NCc2ccco2)C(=O)CCC(=O)Nc2nccs2)cc1C,0,0,1,2,-7,1,nt,nt,
C1CCc2c(c(N3CCOCC3)nc3sc4c(N5CCOCC5)nnnc4c23)C1,-3,1,1,-2,-9,7,nt,nt,
O=C(Nc1ccc(Cl)cn1)c1cc2c(s1)-c1ccccc1OC2,-2,2,56*,0,-7,-6,0,0,
Cc1ccc(S(=O)(=O)N2[C@@H](c3ccc(C(C)(C)C)cc3)C(C(=O)O)=CC[C@H]2c2ccc(C(C)C)cc2)cc1,2,30,58*,4,8,31,52*,-12,DNMT1 interf DR=>99
Cc1cc2ccccc2cc1CN1CCOCC1,1,0,58*,-2,-5,-2,7,7,
COc1cc(C=c2c3ccccc3n3c2cc(-c2ccccc2)[n+]3C)cc(OC)c1OC,4,6,18,8,10,-17,nt,nt,
Cc1noc(C)c1NC(=O)N(C)C[C@H]1Oc2c(NC(=O)NC(C)C)cccc2C(=O)N([C@H](C)CO)C[C@@H]1C,-3,-3,0,0,-8,1,nt,nt,
CCCC(=O)c1ccc(OCc2cn(CC(=O)c3ccc(O)cc3)nn2)cc1,-1,8,52*,-1,-5,0,3,-1,
Cn1c(=O)c2cc(NC(=O)NCCc3ccccc3)ccc2n1Cc1ccccc1,2,-2,69*,-2,nt,5,0,1,
CC(=O)Nc1cccc(NC(=O)C2CCCO2)c1 (stereo not drawn),-3,0,2,-1,nt,2,nt,nt,
CC(C)NC(=O)C1(C)CSCC(=O)N1CC(F)(F)F (stereo not drawn),nt,-5,nt,-1,nt,-4,nt,nt,
c1ccc(CCCCN2C(Nc3ccccc3)=NC[C@@H]2Cc2ccccc2)cc1,-2,6,9,-2,7,-6,nt,nt,
CN(CC(=O)Nc1ccc(S(=O)(=O)N2CCOCC2)cc1)Cc1ccc(F)cc1,-3,27,-1,0,-5,-4,nt,nt,
CCc1c(O)cc(=O)n(-c2ccccc2)c1-c1ccccc1,4,3,58*,-23,7,5,7,4,
Cc1[nH][nH]c(=O)c1C,0,3,3,-2,-2,0,nt,nt,
SMILES,STEP block,CSN deneddyl inh,DNMT1 inh,LMPTP inh,Scp-1 inhibitor,SUMO1-SIM PPI,DNMT1 confirm,DNMT1 interf,others
COc1ccc(CN(C)C(=O)Cn2ccc(N)nc2=O)cc1OC,1,-2,89*,-1,-4,-4,1,3,
O=C(NCCc1ccccc1)c1ccc(=O)oc1,1,-3,2,-1,-2,-7,nt,nt,
COc1ccc(C(=O)Nc2ccc(NC(=O)c3cccs3)cc2)cc1[N+](=O)[O-],-2,1,44,0,-3,-5,0,2,
CC(=O)Nc1nc2cc([N+](=O)[O-])ccc2s1,2,-1,5,-1,-3,-29,nt,nt,
CC1(C)C(=O)Nc2ccccc2N1C(=O)COc1cccnc1[N+](=O)[O-],2,16,58*,-1,16,-9,5,2,
CCN(CCO)c1nc(SC)nc2c1sc1nc(-c3ccco3)c3c(c12)CCC3,26,1,-3,0,-14,0,nt,nt,
COc1ccc(-n2c(SCC(=O)Nc3ccc(C(N)=O)cc3)nc3ccccc3c2=O)cc1OC,4,-6,-4,1,-3,21,nt,nt,
O=C(CCS(=O)(=O)c1ccc(Br)cc1)N1CCN(c2ccccc2)CC1,2,1,28,-1,15,0,nt,nt,
NC(=O)c1sc2nc3c(c(-c4ccco4)c2c1N)CCC3,5,20,75*,2,0,13,12,12,
CC(C)/C=C/C(=O)N1CCC(N2CCC(C(=O)NCC3CCCO3)CC2)CC1 (stereo not drawn),2,-2,50*,3,nt,-2,3,4,
O=C(/C=C/c1ccco1)Nc1sc2c(c1C(=O)O)CCC2,2,6,53*,-1,29,-14,1,-1,
O=C(c1cc(-c2ccco2)nc2ccccc12)N1CCCC(C(F)(F)F)C1 (stereo not drawn),4,21,66*,4,40,5,1,-2,
O=C1CN(c2nc(-c3ccccc3)c3ccccc3n2)c2ccccc2N1,-2,11,61*,0,2,8,2,7,

# Bioassay records: PubChem, Sanford-Burnham Center for Chemical Genomics
